Data published in ChEMBL document CHEMBL2040809, “Synthesis and biological activity evaluation of cytidine-5'-deoxy-5-fluoro-N-[(alkoxy/aryloxy)] carbonyl-cyclic 2',3'-carbonates” (Eur J Med Chem, 2012).
Converted amounts (≈) assume the structure as drawn.

Experiments:
[1] = tested on: Salmonella typhimurium; assay: Mutagenic activity in Salmonella typhimurium TA102 at 0.312 to 5 mg/plate measured after incubation of upside down for 48 hrs in absence of liver S9 mixture; format: toxicity, organism-based; conditions: salmonella enterica subsp. enterica serovar typhimurium
In short: (§1)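 Plate incorporation trial (Trial I) with histidine-dependent auxotrophs. Revertant colonies are counted against the concurrent vehicle control. Each dose and each control, including negative, vehicle and positive reference mutagens, run in triplicate plates.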

[2] = tested on: Salmonella typhimurium; assay: Mutagenic activity in Salmonella typhimurium TA98 at 0.312 to 5 mg/plate preincubated for 20 mins before addition in presence of liver S9 mixture; format: toxicity, organism-based; conditions: salmonella enterica subsp. enterica serovar typhimurium
In short: (§2)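 Pre-incubation trial (Trial II) with histidine-dependent auxotrophs. Test solution is pre-incubated with bacterial suspension and S9 mix (10% v/v) or substitution buffer before plating on selective agar. Revertant colonies are counted against the concurrent vehicle control. Triplicate plates per dose and per control (negative, vehicle, positive reference mutagens).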

[3] = tested on: Salmonella typhimurium; assay: Mutagenic activity in Salmonella typhimurium TA100 at 0.312 to 5 mg/plate measured after incubation of upside down for 48 hrs in presence of liver S9 mixture; format: toxicity, organism-based; conditions: salmonella enterica subsp. enterica serovar typhimurium, s9, 48 h; in short: as §1
[4] = tested on: Salmonella typhimurium; assay: Mutagenic activity in Salmonella typhimurium TA100 at 0.312 to 5 mg/plate preincubated for 20 mins before addition in absence of liver S9 mixture; format: toxicity, organism-based; conditions: salmonella enterica subsp. enterica serovar typhimurium; in short: as §2
[5] = tested on: Salmonella typhimurium; assay: Mutagenic activity in Salmonella typhimurium TA98 at 0.312 to 5 mg/plate measured after incubation of upside down for 48 hrs in presence of liver S9 mixture; format: toxicity, organism-based; conditions: salmonella enterica subsp. enterica serovar typhimurium, s9, 48 h; in short: as §1
[6] = tested on: NCI-H69; assay: Cytotoxicity against human NCI-H69 cells after 3 days MTT assay; format: functional, cell-based; conditions: NCI-H69, 72 h
In short: (§3)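 Cells held as monolayers in DMEM with 10% supplement. Seeded in 96-well plates on day 0 at densities set by doubling time: 1 × 10⁴/mL for HeLa and NCI-69, 2 × 10⁴/mL for MCF-7, 3 × 10⁴/mL for PZ-HPV-7. Five dilutions (10⁻⁸–5 × 10⁻⁶ mol/l), freshly prepared, added for 72 h. Growth read by MTT (succinate dehydrogenase activity); IC50 derived.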

[7] = tested on: MCF7; assay: Cytotoxicity against human MCF7 cells after 3 days MTT assay; format: functional, cell-based; conditions: MCF7, 72 h; in short: as §3
[8] = tested on: Salmonella typhimurium; assay: Mutagenic activity in Salmonella typhimurium TA100 at 0.312 to 5 mg/plate measured after incubation of upside down for 48 hrs in absence of liver S9 mixture; format: toxicity, organism-based; conditions: salmonella enterica subsp. enterica serovar typhimurium; in short: as §1
[9] = tested on: Salmonella typhimurium; assay: Mutagenic activity in Salmonella typhimurium TA102 at 0.312 to 5 mg/plate preincubated for 20 mins before addition in presence of liver S9 mixture; format: toxicity, organism-based; conditions: salmonella enterica subsp. enterica serovar typhimurium; in short: as §2
[10] = tested on: Salmonella typhimurium; assay: Mutagenic activity in Salmonella typhimurium TA1535 at 0.312 to 5 mg/plate preincubated for 20 mins before addition in presence of liver S9 mixture; format: toxicity, organism-based; conditions: salmonella enterica subsp. enterica serovar typhimurium; in short: as §2
[11] = tested on: Salmonella typhimurium; assay: Mutagenic activity in Salmonella typhimurium TA102 at 0.312 to 5 mg/plate preincubated for 20 mins before addition in absence of liver S9 mixture; format: toxicity, organism-based; conditions: salmonella enterica subsp. enterica serovar typhimurium; in short: as §2
[12] = tested on: Salmonella typhimurium; assay: Mutagenic activity in Salmonella typhimurium TA1535 at 0.312 to 5 mg/plate measured after incubation of upside down for 48 hrs in absence of liver S9 mixture; format: toxicity, organism-based; conditions: salmonella enterica subsp. enterica serovar typhimurium; in short: as §1
[13] = tested on: Salmonella typhimurium; assay: Mutagenic activity in Salmonella typhimurium TA100 at 0.312 to 5 mg/plate preincubated for 20 mins before addition in presence of liver S9 mixture; format: toxicity, organism-based; conditions: salmonella enterica subsp. enterica serovar typhimurium; in short: as §2
[14] = tested on: Salmonella typhimurium; assay: Mutagenic activity in Salmonella typhimurium TA1537 at 0.312 to 5 mg/plate preincubated for 20 mins before addition in absence of liver S9 mixture; format: toxicity, organism-based; conditions: salmonella enterica subsp. enterica serovar typhimurium; in short: as §2
[15] = Cytotoxicity against human PZ-HPV-7 cells after 3 days MTT assay; format: functional, cell-based; conditions: 72 h; in short: as §3
[16] = tested on: Salmonella typhimurium; assay: Mutagenic activity in Salmonella typhimurium TA1537 at 0.312 to 5 mg/plate measured after incubation of upside down for 48 hrs in absence of liver S9 mixture; format: toxicity, organism-based; conditions: salmonella enterica subsp. enterica serovar typhimurium; in short: as §1
[17] = tested on: Salmonella typhimurium; assay: Mutagenic activity in Salmonella typhimurium TA98 at 0.312 to 5 mg/plate measured after incubation of upside down for 48 hrs in absence of liver S9 mixture; format: toxicity, organism-based; conditions: salmonella enterica subsp. enterica serovar typhimurium; in short: as §1
[18] = tested on: Salmonella typhimurium; assay: Mutagenic activity in Salmonella typhimurium TA102 at 0.312 to 5 mg/plate measured after incubation of upside down for 48 hrs in presence of liver S9 mixture; format: toxicity, organism-based; conditions: salmonella enterica subsp. enterica serovar typhimurium, s9, 48 h; in short: as §1
[19] = tested on: Salmonella typhimurium; assay: Mutagenic activity in Salmonella typhimurium TA1537 at 0.312 to 5 mg/plate preincubated for 20 mins before addition in presence of liver S9 mixture; format: toxicity, organism-based; conditions: salmonella enterica subsp. enterica serovar typhimurium; in short: as §2
[20] = tested on: Salmonella typhimurium; assay: Mutagenic activity in Salmonella typhimurium TA1535 at 0.312 to 5 mg/plate preincubated for 20 mins before addition in absence of liver S9 mixture; format: toxicity, organism-based; conditions: salmonella enterica subsp. enterica serovar typhimurium; in short: as §2
[21] = tested on: Salmonella typhimurium; assay: Mutagenic activity in Salmonella typhimurium TA98 at 0.312 to 5 mg/plate preincubated for 20 mins before addition in absence of liver S9 mixture; format: toxicity, organism-based; conditions: salmonella enterica subsp. enterica serovar typhimurium; in short: as §2
[22] = tested on: Salmonella typhimurium; assay: Mutagenic activity in Salmonella typhimurium TA1535 at 0.312 to 5 mg/plate measured after incubation of upside down for 48 hrs in presence of liver S9 mixture; format: toxicity, organism-based; conditions: salmonella enterica subsp. enterica serovar typhimurium, s9, 48 h; in short: as §1
[23] = tested on: HeLa; assay: Cytotoxicity against human HeLa cells after 3 days MTT assay; format: functional, cell-based; conditions: 72 h; in short: as §3
[24] = tested on: Salmonella typhimurium; assay: Mutagenic activity in Salmonella typhimurium TA1537 at 0.312 to 5 mg/plate measured after incubation of upside down for 48 hrs in presence of liver S9 mixture; format: toxicity, organism-based; conditions: salmonella enterica subsp. enterica serovar typhimurium, s9, 48 h; in short: as §1
[25] = tested on: L1210; assay: Antitumor activity against mouse L1210 cells xenografted in BDF-1 mouse assessed as increase in mean survival time at 0.16 mmol/kg, po administered 5 days in a week for 3 weeks
[26] = Toxicity in po dosed BDF-1 mouse administered qd for 28 days; format: organism-based; conditions: in vivo
[27] = tested on: L1210; assay: Antitumor activity against mouse L1210 cells xenografted in BDF-1 mouse assessed as increase in mean survival time at 0.080 mmol/kg, po administered 5 days in a week for 3 weeks
[28] = Toxicity in po dosed BDF-1 mouse; format: organism-based; conditions: in vivo

| Structure (SMILES) | Activity [1] | Activity [2] | Activity [3] | Activity [4] | Activity [5] | IC50 [6] | IC50 [7] | Activity [8] | Activity [9] | Activity [10] | Activity [11] | Activity [12] | Activity [13] | Activity [14] | IC50 [15] | Activity [16] | Activity [17] | Activity [18] | Activity [19] | IC50 [23] | also measured |
| --- | --- | --- | --- | --- | --- | --- | --- | --- | --- | --- | --- | --- | --- | --- | --- | --- | --- | --- | --- | --- | --- |
| CCC(C)COC(=O)Nc1nc(=O)n([C@@H]2O[C@H](C)[C@H]3OC(=O)O[C@H]32)cc1F (stereo partly drawn) | Non-toxic | Non-toxic | Non-toxic | Non-toxic | Non-toxic | 330 µg/mL (≈ 856 µM) | 70 µg/mL (≈ 182 µM) | Non-toxic | Non-toxic | Non-toxic | Non-toxic | Non-toxic | Non-toxic | Non-toxic | 200 µg/mL (≈ 519 µM) | Non-toxic | Non-toxic | Non-toxic | Non-toxic | 0.18 µg/mL (≈ 0.467 µM) | Activity [20]: Non-toxic; Activity [21]: Non-toxic; Activity [22]: Non-toxic; Activity [24]: Non-toxic |
| CC(C)CCOC(=O)Nc1nc(=O)n([C@@H]2O[C@H](C)[C@H]3OC(=O)O[C@H]32)cc1F | Non-toxic | Non-toxic | Non-toxic | Non-toxic | Non-toxic | 310 µg/mL (≈ 804 µM) | 100 µg/mL (≈ 260 µM) | Non-toxic | Non-toxic | Non-toxic | Non-toxic | Non-toxic | Non-toxic | Non-toxic | 350 µg/mL (≈ 908 µM) | Non-toxic | Non-toxic | Non-toxic | Non-toxic | 0.13 µg/mL (≈ 0.337 µM) | Activity [20]: Non-toxic; Activity [21]: Non-toxic; Activity [22]: Non-toxic; Activity [24]: Non-toxic |
| C[C@H]1O[C@@H](n2cc(F)c(NC(=O)Oc3ccc([N+](=O)[O-])cc3)nc2=O)[C@@H]2OC(=O)O[C@@H]21 | Non-toxic | Non-toxic | Non-toxic | Non-toxic | Non-toxic | 30 µg/mL (≈ 68.8 µM) | 6 µg/mL (≈ 13.8 µM) | Non-toxic | Non-toxic | Non-toxic | Non-toxic | Non-toxic | Non-toxic | Non-toxic | 6 µg/mL (≈ 13.8 µM) | Non-toxic | Non-toxic | Non-toxic | Non-toxic | 0.03 µg/mL (≈ 0.0688 µM) | MST [25]: 23.4 days; LD50 at 672 h [26]: 200 mg/kg; Activity [20]: Non-toxic; Activity [21]: Non-toxic; Activity [22]: Non-toxic; Activity [24]: Non-toxic; MST [27]: 27.1 days; LD50 [28]: 2000 mg/kg |
| C[C@H]1O[C@@H](n2cc(F)c(NC(=O)Oc3ccc(Cl)cc3)nc2=O)[C@@H]2OC(=O)O[C@@H]21 | – | – | – | – | – | 3 µg/mL (≈ 7.05 µM) | 30 µg/mL (≈ 70.5 µM) | – | – | – | – | – | – | – | 3 µg/mL (≈ 7.05 µM) | – | – | – | – | 0.006 µg/mL (≈ 0.0141 µM) | MST [25]: 23.7 days; LD50 at 672 h [26]: 200 mg/kg; MST [27]: 26.3 days; LD50 [28]: 2000 mg/kg |
| O=c1[nH]cc(F)c(=O)[nH]1 [FLUOROURACIL] | – | – | – | – | – | 280 µg/mL (≈ 2150 µM) | 690 µg/mL (≈ 5300 µM) | – | – | – | – | – | – | – | 170 µg/mL (≈ 1310 µM) | – | – | – | – | 0.04 µg/mL (≈ 0.308 µM) | – |
